This is a sample that favours compounds with a hit; in the whole collection about 2.5% have one here.
DNMT1 block: inhibitors of human DNMT1; P26358; DNMT1 molecular beacon, Hinp1I cleavage, fluorescence; inhibition (reported as % activation of signal), % at 10 µM; 0.83% of 360,000 active; AID 588458; in the data active means inhibition above about 50%
UHRF1 MBD2 ctr: blocks human UHRF1 binding to methylated DNA | Q96T88 | UHRF1 binding to methylated oligo, TR-FRET | inhibition, % at 4.4 µM | 0.75% of 370,000 active; in the data active means inhibition above about 21%;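 further: UHRF1 SRA domain binding a hemimethylated CpG hairpin DNA probe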
HCV NS3 hel inh: inhibitors of Hepatitis C virus NS3 helicase; 0.56% of 290,000 active; inhibition, % at 10.9 µM; NS3 helicase DNA unwinding, Cy5 molecular beacon fluorescence; AID 1800;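 active means inhibition above the mean of all tested compounds plus 3 SD, set per campaign, cut at about 35% in these data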
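assay system = NS3 helicase fragment of HCV | buffer or medium = MOPS pH 6.5, MgCl2, DTT, Tween20, BSA | timing = 60 min unwinding reaction at 25 °C after ATP addition | signal = Cy5 beacon fluorescence read at start and 1 h | read-out basis = % inhibition of unwinding | control set = low DMSO, high thioflavine S at 110 µM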
SUMO1-SIM PPI: SUMO1-SIM interaction modulation; AID 602429; 0.33% of 360,000 active; SUMO1 binding to a labelled peptide, TR-FRET, 1 h; P63165; inhibition, % at 20 µM; in the data active means inhibition above about 37%
Pemphigus Ab inh: human desmoglein-3 autoantibody binding inhibition. P32926. DSG3-coupled beads, scFv-anti-DSG3-GFP binding, flow cytometry; active compounds read low. binding (percent of control), % at 10 µM. 0.48% of 310,000 active;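 active means binding more than 3 SD below its plate's average and above zero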;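 further: hits lower antibody fragment binding to DSG3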
MBD2 DNA inh: inhibitors of human MBD2 binding to methylated oligonucleotide. TR-FRET. 0.31% of 370,000 active. inhibition, % at 4.4 µM; in the data active means inhibition above about 13%
DNMT1 confirm: confirmation of human DNMT1 inhibitors. shares compounds with DNMT1 block. inhibition, % at 10 µM. DNMT1 molecular beacon HinP1I cleavage, fluorescence. AID 602385. 8% of 2,300 active;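 active means average inhibition of at least 30% in the single-concentration confirmation test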
DNMT1 interf: shows spectral interference in the DNMT1 beacon assay; shares compounds with DNMT1 block; DNMT1 molecular beacon spectral interference counterscreen, fluorescence 485/520; activation (fluorescence interference), % at 10 µM; 1% of 2,300 active; AID 602387;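 active means activation of at least 30% at 10 µM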;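 further: DNMT1 catalytic domain with a HinP1I cleavage step and a FAM/dabcyl DNA beacon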
Each line names hits and unclear results; the compound was inactive in the other large screens (follow-up assays come after a bar, where shown).

COc1ccc(NC(=O)c2ccc(S(=O)(=O)N3CCCCC3)cc2)c(OC)c1	none
Cc1ccc(S(=O)(=O)Cc2ccc(C(=O)N3CCc4ccccc4C3)o2)cc1	DNMT1 block 81 | DNMT1 confirm inactive | DNMT1 interf inactive
O=C(NCc1cc(C(F)(F)F)ccc1Cl)c1cccc2c1C(=O)c1ccc(N3CCOCC3)cc1S2(=O)=O	DNMT1 block 62 (no result: HCV NS3 hel inh) | DNMT1 confirm inactive | DNMT1 interf inactive
C=CCC[C@@H](Cc1ccc(F)cc1)C(=O)OC[C@@H](Cc1c[nH]c2ccccc12)NC(=O)[C@@H](CC=C)CC(=O)N(CCO)Cc1ccccc1	DNMT1 block 60 (no result: HCV NS3 hel inh) | DNMT1 confirm inactive | DNMT1 interf inactive
CCOC(=O)[C@@]12CCC3=C1N(CCC3)C(=O)[C@H](CC(=O)NCc1ccc(C)o1)C2	none (no result: DNMT1 block, HCV NS3 hel inh, SUMO1-SIM PPI, Pemphigus Ab inh)
O=C(COC(=O)c1ccc(F)cc1F)Nc1cccnc1Cl	none (no result: HCV NS3 hel inh)
Cc1ccc(S(=O)(=O)Cc2ccc(C(=O)O)o2)cc1	DNMT1 block 89, UHRF1 MBD2 ctr 22 | DNMT1 confirm inactive | DNMT1 interf inactive
O=C1C2C3c4ccccc4C(Br)(c4ccccc43)C2C(=O)N1c1ccccc1O (stereo not drawn)	none
O=[N+]([O-])c1ccc(/C=N/Nc2nc3ccccc3o2)cc1	DNMT1 block 56 | DNMT1 confirm inactive | DNMT1 interf inactive
COCCn1c2nc(=O)n(-c3ccccc3)c(=O)c-2nc2ccccc21	DNMT1 block 99 (no result: HCV NS3 hel inh) | DNMT1 confirm 46 | DNMT1 interf 72
Cc1nc2c(=O)[nH]c(=S)[nH]c2[nH]c1=O	DNMT1 block 79, UHRF1 MBD2 ctr 85, SUMO1-SIM PPI 55, MBD2 DNA inh 48 (no result: HCV NS3 hel inh) | DNMT1 confirm inactive | DNMT1 interf inactive
Cc1ccc(S(=O)(=O)NCC2CCCO2)cc1 (stereo not drawn)	none
COc1ccc(Cl)cc1-c1cc(C(=O)NC2CCCCC2)[nH]n1	none (no result: HCV NS3 hel inh, Pemphigus Ab inh)
S=c1[nH]nc(-c2n[nH]c3c2CCC3)n1N=Cc1ccco1	none (no result: DNMT1 block, HCV NS3 hel inh, SUMO1-SIM PPI, Pemphigus Ab inh)
COc1cccc(-c2[nH]nc3c2C(c2ccsc2)C(C#N)=C(N)O3)c1 (stereo not drawn)	none
O=C(Nc1ccc(-n2cnnn2)cc1)c1cccc(S(=O)(=O)N2CCCC2)c1	none (no result: HCV NS3 hel inh)
Cc1ccc(NC(=S)N2CCCCCC2)cc1	none
O=C1OC(c2cccs2)=N/C1=C/c1ccc(-c2cccc(C(=O)O)c2)o1	DNMT1 block 85, UHRF1 MBD2 ctr 44 | DNMT1 confirm inactive | DNMT1 interf inactive
CCC1=NN2C(=N)/C(=C\c3cccn3-c3ccc(Cl)cc3)C(=O)N=C2S1	none
Cc1ccc(NC(=O)CSc2ncccc2C(=O)Oc2cccc([N+](=O)[O-])c2)cc1Cl	DNMT1 block 53 (no result: Pemphigus Ab inh) | DNMT1 confirm inactive | DNMT1 interf inactive
O=C1Nc2ccc(S(=O)(=O)NCc3ccccn3)c3cccc1c23	DNMT1 block 54 | DNMT1 confirm inactive | DNMT1 interf inactive
CCCCC1=NN(C(=O)c2ccncc2)C(O)(C(F)(F)F)C1 (stereo not drawn)	none
O=C(Cn1cncc1-c1ccc([N+](=O)[O-])cc1)Nc1cccc2ccccc12	DNMT1 block 50 | DNMT1 confirm inactive | DNMT1 interf inactive
Cc1sc(NC(=O)c2cc(-c3ccc(Cl)cc3)nc3ccccc23)c(C(N)=O)c1C	DNMT1 block 61, Pemphigus Ab inh inconclusive | DNMT1 confirm inactive | DNMT1 interf inactive
Cc1ccc(Cl)cc1-c1cc(C(=O)N2CCN(c3ccncc3)CC2)[nH]n1	none (no result: HCV NS3 hel inh, Pemphigus Ab inh)
COc1ccc2cc3c(N)nn(C(=O)c4cccc([N+](=O)[O-])c4)c3nc2c1	DNMT1 block 77, SUMO1-SIM PPI 53 | DNMT1 confirm inactive | DNMT1 interf inactive
O=C(COC(=O)Cc1ccsc1)Nc1ccc(Cl)c(S(=O)(=O)N2CCOCC2)c1	DNMT1 block 77 | DNMT1 confirm inactive | DNMT1 interf inactive
O=C(Nc1sc2c(c1C(=O)O)CCC2)c1ccccc1	DNMT1 block 82 (no result: Pemphigus Ab inh) | DNMT1 confirm inactive | DNMT1 interf inactive
CCCOc1ccc(C2=NNC(=O)CC2)cc1	none
Cc1oc(CSCCSCc2cc(C(=O)O)c(C)o2)cc1C(=O)O	none
COc1ccc(Cc2c(-c3ccccc3)nc3ccc(Cl)cn23)c(C)c1	none (no result: HCV NS3 hel inh, Pemphigus Ab inh)
NC(=O)CC(NC(=O)Cc1ccc(Br)cc1)c1ccc(N2CCN(c3ccccc3)CC2)c([N+](=O)[O-])c1 (stereo not drawn)	none (no result: HCV NS3 hel inh)
S=c1[nH]nc(-c2cc(-c3ccccc3)n[nH]2)n1/N=C/C=C/c1ccco1	DNMT1 block 62 | DNMT1 confirm inactive | DNMT1 interf inactive
Cc1cc(C)cc(OCc2nc3ncc(Br)cc3[nH]2)c1	DNMT1 block 59.4 | DNMT1 confirm inactive | DNMT1 interf inactive
COc1cccc(Nc2nc(C)cc(C)c2C#N)c1	none
CCCCn1c(SCC(=O)NC(=O)NCc2ccco2)nc2cc(S(N)(=O)=O)ccc21	DNMT1 block 89 | DNMT1 confirm inactive | DNMT1 interf inactive
Cn1c(SCC(=O)NC(=O)NCc2ccco2)nnc1-c1ccccc1	DNMT1 block 86, UHRF1 MBD2 ctr 22 | DNMT1 confirm inactive | DNMT1 interf inactive
Cc1ccc(NC(=O)CN(C)C(=O)c2cc(-c3ccco3)nc3ccccc23)cc1	DNMT1 block 75 (no result: HCV NS3 hel inh) | DNMT1 confirm inactive | DNMT1 interf inactive
S=c1[nH]nc(-c2n[nH]c3c2CCC3)n1/N=C/C=C/c1ccco1	DNMT1 block 51 | DNMT1 confirm inactive | DNMT1 interf inactive
c1ccc(-c2onc3c2CCCC3)cc1	none (no result: Pemphigus Ab inh)
CC(C)(C)NC(=S)NNC(=O)c1ccncc1	none
COC(=O)[C@@]1(C)CC[C@]2(C)CC[C@@]3(C)C(=CC(=O)C4[C@@]5(C)CC[C@H](O)C(C)(C)[C@@H]5CC[C@]43C)[C@H]2C1 (stereo partly drawn)	DNMT1 block 53 (no result: HCV NS3 hel inh) | DNMT1 confirm inactive | DNMT1 interf inactive
COc1ccc(CNC(=O)CSc2nnc(C(F)(F)F)n2C)cc1	none
Cc1ccccc1-c1nnc(SC(C)C(=O)NC2CCCC2)o1 (stereo not drawn)	none (no result: HCV NS3 hel inh, Pemphigus Ab inh)
COc1ccc(-n2c(SCC(=O)NC3CC3)nc3ccccc3c2=O)cc1OC	none (no result: HCV NS3 hel inh, Pemphigus Ab inh)
COC(=O)c1cc(NC(=O)Cc2cccs2)cc(C(=O)OC)c1	DNMT1 block 57.8 | DNMT1 confirm inactive | DNMT1 interf inactive
C[C@@H](NC(=O)c1ncn2c1c(=O)[nH]c1cccnc12)c1ccccc1	none (no result: HCV NS3 hel inh, Pemphigus Ab inh)
CCOC(=O)c1cn(-c2nc(-c3ccc(Cl)c(Cl)c3)cs2)c2c(F)c(N3CCOCC3)c(F)cc2c1=O	DNMT1 block 58.2 | DNMT1 confirm inactive | DNMT1 interf inactive
Cc1c(Cl)cccc1-c1ccc(/C=N/n2cnnc2)o1	none
C=CCO/N=C(/C)c1c(O)c(CC)c(-c2ccccc2)n(-c2ccccc2)c1=O	none
C/C(Cn1cnc([N+](=O)[O-])n1)=N\NC(=O)c1ccccc1O	none
Cc1ccc(C(=O)NCCCNCCCN(C)C)cn1	DNMT1 block 53 | DNMT1 confirm inactive | DNMT1 interf inactive
O=c1oc2c(O)cccc2cc1-c1nc2ccccc2[nH]1	DNMT1 block 63 | DNMT1 confirm inactive | DNMT1 interf inactive

Assay outcomes (PubChem)
